The record followed here is ChEMBL document CHEMBL3120121, “Insights on pregnane-X-receptor modulation. Natural and semisynthetic steroids from Theonella marine sponges” (Eur J Med Chem, 2014).

SMILES strings stand for the structures.

Assay type in all cases: cell-based; call rule not given here
For data set [1], the target named is T1, Nuclear receptor subfamily 1 group I member 2 (Homo sapiens, UniProt O75469).
T1 sequence (O75469 whole entry): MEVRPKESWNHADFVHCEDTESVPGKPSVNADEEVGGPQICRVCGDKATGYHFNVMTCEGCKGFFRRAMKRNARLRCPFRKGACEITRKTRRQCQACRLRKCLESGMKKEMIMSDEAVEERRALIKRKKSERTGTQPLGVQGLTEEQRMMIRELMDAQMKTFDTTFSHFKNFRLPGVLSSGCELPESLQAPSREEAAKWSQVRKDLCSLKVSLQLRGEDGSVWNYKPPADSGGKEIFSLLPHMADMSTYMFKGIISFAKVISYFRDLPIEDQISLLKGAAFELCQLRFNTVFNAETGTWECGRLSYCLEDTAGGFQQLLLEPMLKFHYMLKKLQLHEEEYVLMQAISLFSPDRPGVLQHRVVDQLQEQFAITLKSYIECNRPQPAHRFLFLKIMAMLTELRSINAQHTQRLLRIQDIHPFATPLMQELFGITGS
Put plainly: Agonist activity at human full-length PXR transfected in human HepG2 cells co-transfected with pSG5-RXR assessed as induction of transactivation by dual-luciferase reporter gene assay. To be noted: for Activity: human, hepg2. Put shortly:
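HepG2 cells grown at 37 °C in MEM with Earle's salts, 10% FBS, 1% L-glutamine, 1% penicillin/streptomycin, seeded at 5 × 10^4 cells/well. Cotransfected with pSG5-hPXRT1, pSG5-RXR, pGL4.70-Renilla and pGL3(henance)PXRE reporter. Treated with rising concentrations (1, 10, 50) with rifaximin as positive control. Dual-luciferase readout; firefly RLU divided by Renilla RLU; EC50 from concentration–response curve.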

Data set [2] has as its target T1, Nuclear receptor subfamily 1 group I member 2. Put plainly: Partial agonist activity at human full-length PXR transfected in human HepG2 cells co-transfected with RXR assessed as reversal of rifaximin-induced transactivation at 50 uM after 18 hrs by luciferase reporter gene assay. To be noted: hepg2, 18 h. Put shortly: (§1)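 HepG2 cells cotransfected with pSG5-hPXRT1, pSG5-RXR, pCMV-βgal and pGL3(henance)PXRE reporter. At 24 h post-transfection, primed 18 h with compound at 50 plus rifaximin at 10 (antagonist mode). Luciferase luminescence measured in lysates and normalized to β-galactosidase activity. Significance p < 0.05 vs rifaximin.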

The target is the same in data set [3]. Put plainly: Antagonist activity at human full-length PXR transfected in human HepG2 cells co-transfected with pSG5-RXR assessed as reversal of rifaximin-induced transactivation at 50 uM after 18 hrs by luciferase reporter gene assay. To be noted: hepg2, 18 h. Put shortly:
as §1

For data set [4] the target is unchanged. Put plainly: Antagonist activity at human full-length PXR transfected in human HepG2 cells co-transfected with pSG5-RXR assessed as reversal of rifaximin-induced transactivation at 10 to 25 uM after 18 hrs by luciferase reporter gene assay. To be noted: hepg2, 18 h. Put shortly: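 Dose–response antagonism test in a luciferase reporter assay: transfected HepG2 cells received compound at 10, 25 or 50 together with rifaximin 10 to assess reversal of rifaximin-driven PXR transactivation.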

As to `CC(C)[C@H](C)CC[C@@H](C)[C@H]1CCC2=C3CC[C@H]4[C@H](C)[C@H](O)CC[C@]4(C)[C@H]3CC[C@@]21C`, in data set [1], the concentration giving a half-maximal response (EC50) came to 18 µM and the Activity entry is reported as “Dose-dependent effect”. Moreover, the outcome in data set [2] was Active.

For the compound `CC(C)[C@H](C)CC[C@@H](C)[C@H]1CCC2=C3CC[C@H]4[C@@H](C)[C@@H](O)CC[C@]4(C)[C@H]3CC[C@@]21C`, the Activity entry in data set [2] is recorded as “Active”; in data set [3], “Active”; in data set [4], “Not Active”.

For `C=C1[C@@H](O)CC[C@@]2(C)[C@H]1CCC1=C3CC[C@H]([C@H](C)CCC=C(C)C)[C@@]3(C)CC[C@@H]12`, the concentration for a half-maximal effect (EC50) in data set [1] was 21 µM. Also, the Activity entry in data set [1] is “Dose-dependent effect”; in data set [2], “Active”.
